Assay results pooled from the literature.
Each line is one published result; the experiments were not run side by side.

O=C(Nc1cccnn1)N1CCN([C@@H]2CCOc3cc(C(F)(F)F)ccc32)CC1
concentration (male Sprague-Dawley rat, brain; oral, 1 mg/kg, 4 h): 438 ng/g

CN(C)[C@H]1C[C@@]23CC[C@@]4(O2)C(=CC[C@]2(C)C(c5ccc6ccncc6c5)=CC[C@H]24)C=C3[C@@H](O)[C@@H]1O
CC50 (human PBMC; cell growth or viability, flow cytometry): 100 µM

O=C(O)C(F)(F)C(F)(F)C(F)(F)C(F)(F)C(F)(F)C(F)(F)C(F)(F)F
Km (Solute carrier family 22 member 6 (SLC22A6, Homo sapiens, UniProt Q4U2R8); transporter uptake, substrate; HEK293; 2.5 min, pH 7.4): 65.8 µM

COC(=O)C(NC(=O)c1cn(CCCCCF)c2ccccc12)C(C)(C)C (stereo not drawn)
half-life (male Sprague-Dawley rat, plasma; subcutaneous, 200 µg/kg): 17.1 h

Cl.Cl.O=C(CCN1CCCCC1)c1ccc(-c2ccc(C(=O)CCN3CCCCC3)cc2)cc1
half-life (Sprague-Dawley rat, plasma; oral, 25 mg/kg): 6.05 h

N#Cc1ccc(NC(=S)NN=Cc2ccc(F)cc2)cc1
CC50 (CRFK; cell growth or viability, MTS): > 100 µg/mL

COC(=O)[C@H]1[C@@H](OC(=O)c2ccccc2)C[C@@H]2CC[C@H]1N2C
concentration (male Sprague-Dawley rat, plasma; intraperitoneal, 10 mg/kg, 1 h): 310 ng/mL

N#Cc1ccc(NC(=S)NN=Cc2ccccc2)cc1
CC50 (CRFK; cell growth or viability, MTS): > 100 µg/mL

CC[C@@]1(O)C(=O)OCc2c1cc1n(c2=O)Cc2cc3ccccc3nc2-1
Papp B→A (MDCK; Caco-2; 100 µM, 105 min, pH 7.4): 10 ×10⁻⁶ cm/s
